Measurements from ChEMBL document CHEMBL1649098 (ACS Med Chem Lett, 2011).
Calls of active or inactive are those of the source.

Experiments:
[1] = target: Cytochrome P450 2D6 (Homo sapiens, UniProt P10635); assay: Inhibition of CYP2D6; type: ADME
Summary of the method: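 CYP inhibition was tested in human liver microsomes with relevant probe substrates.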

[2] = target: T1, Fatty-acid amide hydrolase 1 (Homo sapiens, UniProt O00519); assay: Inhibition of His-tagged human FAAH N-terminal transmembrane-deleted truncated form expressed in Escherichia coli preincubated for 60 mins before oleamide substrate addition
T1 sequence (O00519 whole entry): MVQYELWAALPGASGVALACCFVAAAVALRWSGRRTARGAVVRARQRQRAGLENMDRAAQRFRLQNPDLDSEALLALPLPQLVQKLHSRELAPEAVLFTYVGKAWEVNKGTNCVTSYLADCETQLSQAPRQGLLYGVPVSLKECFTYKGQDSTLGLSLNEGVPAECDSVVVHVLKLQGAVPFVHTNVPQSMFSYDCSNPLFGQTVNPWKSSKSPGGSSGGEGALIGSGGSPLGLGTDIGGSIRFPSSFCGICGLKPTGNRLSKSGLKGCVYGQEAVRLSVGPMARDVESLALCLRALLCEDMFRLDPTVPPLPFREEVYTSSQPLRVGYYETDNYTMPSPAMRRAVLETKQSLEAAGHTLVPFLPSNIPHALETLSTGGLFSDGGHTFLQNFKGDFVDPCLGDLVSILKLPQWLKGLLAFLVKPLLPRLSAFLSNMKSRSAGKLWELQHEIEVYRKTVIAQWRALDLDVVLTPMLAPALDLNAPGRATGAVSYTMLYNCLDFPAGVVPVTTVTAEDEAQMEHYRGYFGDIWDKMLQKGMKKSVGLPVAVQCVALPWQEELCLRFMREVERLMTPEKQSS
Summary of the method: (§1)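 IC50 was determined after a 60 min preincubation of inhibitor with human or rat FAAH.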

[3] = target: T2, Fatty-acid amide hydrolase 1 (Rattus norvegicus, UniProt P97612); assay: Irreversible inhibition of His-tagged rat FAAH N-terminal transmembrane-deleted truncated form expressed in Escherichia coli preincubated for 60 mins before oleamide substrate addition; summary of the method: as §1
T2 sequence (P97612 whole entry): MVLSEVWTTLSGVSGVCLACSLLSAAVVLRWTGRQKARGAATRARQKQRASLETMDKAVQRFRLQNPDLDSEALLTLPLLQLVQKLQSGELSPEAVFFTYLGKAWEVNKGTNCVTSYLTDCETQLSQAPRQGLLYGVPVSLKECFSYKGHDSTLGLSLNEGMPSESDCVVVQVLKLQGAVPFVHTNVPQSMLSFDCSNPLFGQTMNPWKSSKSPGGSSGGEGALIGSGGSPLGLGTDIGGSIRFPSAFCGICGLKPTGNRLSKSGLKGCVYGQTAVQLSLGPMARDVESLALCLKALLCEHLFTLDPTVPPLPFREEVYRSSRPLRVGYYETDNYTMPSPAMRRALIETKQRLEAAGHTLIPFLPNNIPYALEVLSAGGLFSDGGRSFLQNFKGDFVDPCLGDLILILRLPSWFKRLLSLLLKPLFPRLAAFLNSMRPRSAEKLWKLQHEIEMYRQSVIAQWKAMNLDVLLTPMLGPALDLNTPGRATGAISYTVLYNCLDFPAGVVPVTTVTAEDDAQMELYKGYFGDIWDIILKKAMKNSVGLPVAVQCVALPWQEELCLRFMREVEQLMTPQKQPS

[4] = target: T3, Fatty-acid amide hydrolase 1 (Mus musculus) (UniProt O08914); assay: Inhibition of FAAH in mouse brain membrane proteomes at 10 uM by competitive activity based protein profiling; type: cell membranes
T3 sequence (whole entry): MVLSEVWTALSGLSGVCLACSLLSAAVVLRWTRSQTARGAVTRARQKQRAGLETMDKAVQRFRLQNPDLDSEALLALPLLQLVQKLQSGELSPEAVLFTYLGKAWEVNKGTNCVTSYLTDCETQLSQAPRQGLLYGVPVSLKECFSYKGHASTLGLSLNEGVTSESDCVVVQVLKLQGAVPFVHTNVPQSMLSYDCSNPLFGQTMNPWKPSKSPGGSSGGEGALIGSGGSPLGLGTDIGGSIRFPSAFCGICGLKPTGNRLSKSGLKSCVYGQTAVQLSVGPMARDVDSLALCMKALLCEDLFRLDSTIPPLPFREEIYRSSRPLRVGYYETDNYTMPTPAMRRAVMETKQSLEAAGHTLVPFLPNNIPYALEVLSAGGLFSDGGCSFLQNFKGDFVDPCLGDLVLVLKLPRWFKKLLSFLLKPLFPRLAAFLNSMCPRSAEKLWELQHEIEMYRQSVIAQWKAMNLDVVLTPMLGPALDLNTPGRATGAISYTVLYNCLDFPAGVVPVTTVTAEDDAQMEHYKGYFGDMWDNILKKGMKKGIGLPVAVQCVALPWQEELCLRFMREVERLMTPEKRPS
Summary of the method: (§2)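 Competitive activity-based protein profiling used human and mouse brain membrane and soluble liver proteomes. Each was treated with compound at 10 or 100 μM or with DMSO, then labelled with FP-rhodamine. Serine hydrolases were resolved on fluorescent gels. Enzymes with reduced labelling intensity in the presence of inhibitor were scored as targets.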

[5] = target: T3, Fatty-acid amide hydrolase 1 (Mus musculus); assay: Inhibition of FAAH in mouse brain membrane proteomes at 100 uM by competitive activity based protein profiling; type: cell membranes; summary of the method: as §2
[6] = species: Mus musculus; assay: Inhibition of fluorophosphonate-reactive serine proteases in mouse liver soluble proteomes at 100 uM by competitive activity based protein profiling; summary of the method: as §2
[7] = species: Homo sapiens; assay: Inhibition of fluorophosphonate-reactive serine proteases in human liver soluble proteomes at 100 uM by competitive activity based protein profiling; summary of the method: as §2
[8] = Cmax in rat at 1 mg/kg, po; type: ADME, organism-based; design: dose 1 mg/kg, route oral; conditions: in vivo
Summary of the method: (§3)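 Plasma pharmacokinetics used 1 mg/kg in rat and 0.5 mg/kg in dog, given iv and po. The iv formulation was 5% dimethylacetamide/95% (40% SBE-cyclodextrin in water). Oral dosing was a methylcellulose suspension of crystalline material.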

[9] = Tmax in rat at 1 mg/kg, iv or 1 mg/kg, po; type: ADME, organism-based; conditions: in vivo; summary of the method: as §3
[10] = Clearance in rat at 1 mg/kg, iv or 1 mg/kg, po; type: ADME, organism-based; conditions: in vivo; summary of the method: as §3
[11] = Volume of distribution at steady state in rat at 1 mg/kg, iv or 1 mg/kg, po; type: ADME, organism-based; conditions: in vivo, read-out: Vdss; summary of the method: as §3
[12] = Half life in rat at 1 mg/kg, iv; type: ADME, organism-based; design: dose 1 mg/kg, route intravenous; conditions: in vivo; summary of the method: as §3
[13] = Oral bioavailability in rat at 1 mg/kg; type: ADME, organism-based; conditions: in vivo; summary of the method: as §3
[14] = Cmax in dog at 0.5 mg/kg, po; type: ADME, organism-based, Canis lupus familiaris; design: dose 0.5 mg/kg, route oral; conditions: in vivo; summary of the method: as §3
[15] = Tmax in dog at 0.5 mg/kg, iv or 0.5 mg/kg, po; type: ADME, organism-based, Canis lupus familiaris; conditions: in vivo; summary of the method: as §3
[16] = Clearance in dog at 0.5 mg/kg, iv or 0.5 mg/kg, po; type: ADME, organism-based, Canis lupus familiaris; conditions: in vivo; summary of the method: as §3
[17] = Volume of distribution at steady state in dog at 0.5 mg/kg, iv or 0.5 mg/kg, po; type: ADME, organism-based, Canis lupus familiaris; conditions: in vivo, read-out: Vdss; summary of the method: as §3
[18] = Half life in dog at 0.5 mg/kg, iv; type: ADME, organism-based, Canis lupus familiaris; design: dose 0.5 mg/kg, route intravenous; conditions: in vivo; summary of the method: as §3
[19] = system: Canis familiaris; assay: Oral bioavailability in dog at 0.5 mg/kg, iv; type: ADME, organism-based, Canis lupus familiaris; conditions: in vivo; summary of the method: as §3
[20] = system: MDCK; assay: Apparent permeability from apical to basolateral side of MDCK cells; type: ADME, cell-based, Canis lupus familiaris; conditions: dog
[21] = system: MDCK; assay: Apparent permeability from basolateral to apical side of MDCK cells; type: ADME, cell-based, Canis lupus familiaris; conditions: dog
[22] = system: Hepatocyte; assay: Metabolic stability in human hepatocytes assessed as glutathione conjugate formation; type: ADME, cell-based
Summary of the method: (§4)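 Reactive metabolite potential was assessed by looking for glutathione conjugates in rat or human hepatocyte incubations.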

[23] = system: Hepatocyte; assay: Metabolic stability in rat hepatocytes assessed as glutathione conjugate formation; type: ADME, cell-based; summary of the method: as §4
[24] = system: Liver microsomes; assay: Half life in human liver microsomes at 0.8 mg/mL protein concentration; type: ADME, Microsome
Summary of the method: (§5)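 Human liver microsomes at 0.8 mg/mL protein were used for half-life and microsomal protein binding. These in vitro data were used to predict human blood clearance.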

[25] = system: Liver microsomes; assay: Protein binding in human liver microsomes at 0.8 mg/mL protein concentration; type: ADME, Microsome; summary of the method: as §5
[26] = system: Rattus norvegicus; assay: Antihyperalgesic activity in orally dosed Sprague-Dawley rat model of complete Freund's adjuvant-induced inflammatory pain model assessed as reduction in mechanical allodynia measured 4 hrs post dose; type: functional
Summary of the method: (§6)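 CFA was injected subcutaneously into the plantar surface of the rat hind paw. Oral dosing at 0.1-10 mg/kg began 5 days post-injection, once mechanical paw withdrawal threshold had fallen. Mechanical allodynia was read as paw withdrawal threshold 4 h after dosing. n=8 rats per group; significance versus vehicle-treated groups at p<0.05.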

[27] = system: Rattus norvegicus; assay: Antihyperalgesic activity in Sprague-Dawley rat model of complete Freund's adjuvant-induced inflammatory pain model assessed as reduction in mechanical allodynia at 0.1 mg/kg, po measured 4 hrs post dose; type: functional, organism-based; design: dose 0.1 mg/kg; summary of the method: as §6
[28] = target: T4, Fatty-acid amide hydrolase 1 (Homo sapiens) (UniProt O00519); conditions: 10 uM
T4 sequence (whole entry): T1 sequence (O00519 whole entry)

[29] = target: T4, Fatty-acid amide hydrolase 1 (Homo sapiens); conditions: 100 uM

Sequence of Cytochrome P450 2D6 (P10635 whole entry): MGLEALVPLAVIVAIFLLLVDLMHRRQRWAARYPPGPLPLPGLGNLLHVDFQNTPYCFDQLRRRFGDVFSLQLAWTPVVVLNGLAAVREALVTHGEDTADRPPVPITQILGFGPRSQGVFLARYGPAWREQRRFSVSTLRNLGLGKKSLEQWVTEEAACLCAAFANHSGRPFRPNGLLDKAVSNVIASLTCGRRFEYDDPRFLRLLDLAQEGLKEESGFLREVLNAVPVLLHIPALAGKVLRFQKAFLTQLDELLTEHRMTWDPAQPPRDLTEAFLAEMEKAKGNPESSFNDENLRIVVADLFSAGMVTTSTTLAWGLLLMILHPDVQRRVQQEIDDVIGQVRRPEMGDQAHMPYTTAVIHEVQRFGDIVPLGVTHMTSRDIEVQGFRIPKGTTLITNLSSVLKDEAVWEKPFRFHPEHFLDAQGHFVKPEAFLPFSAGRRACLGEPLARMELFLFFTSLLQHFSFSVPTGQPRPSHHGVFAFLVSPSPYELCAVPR

IC50 [1]: 14500 nM | IC50 [2]: 7.2 nM | IC50 [3]: 7.4 nM | inhibition [4]: Active | inhibition [5]: Active | inhibition [6]: inactive | inhibition [7]: inactive | Cmax [8]: 256 ng/mL | Tmax [9]: 4 h | clearance [10]: 3 mL/min/kg | Vd [11]: 3.2 L/kg | half-life [12]: 14.3 h | bioavailability [13]: 88% | Cmax [14]: 240 ng/mL | Tmax [15]: 1 h | clearance [16]: 1.3 mL/min/kg | Vd [17]: 2.9 L/kg | half-life [18]: 35.2 h | F [19]: 58% | permeability [20]: 15.2 ×10⁻⁶ cm/s | permeability [21]: 20.2 ×10⁻⁶ cm/s | Stability [22]: Stable | Stability [23]: Stable | t1/2 [24]: 1.75 h | PB [25]: 90% | inhibition [28]: Active | inhibition [29]: Active
SMILES: O=C(Nc1cccnn1)N1CCC(=Cc2cccc(Oc3ccc(C(F)(F)F)cn3)c2)CC1
MED [26]: 0.1 mg/kg | inhibition [27]: Active
